ChEMBL document CHEMBL4251558, “Synthesis and preliminary antiproliferative activity of new pteridin-7(8H)-one derivatives” (Eur J Med Chem, 2018)
Blank lines part the entries; values can stand above or below the compound they belong to. The source made the active and inactive calls. No cut-off for these calls is given here.

What was measured:
ECa-109 cell line = assay: Antiproliferative activity against human EC109 cells assessed as decrease in cell viability after 48 hrs by MTT assay; assay type: functional, cell-based; settings: ECa-109, 48 h
Method in brief: (§1)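 Cells in exponential growth seeded at 3000 per well and allowed 24 h. Medium then replaced with fresh medium holding a range of compound concentrations, followed by 48 h incubation. Viability read by MTT at 570 nm. IC50 is the concentration giving 50% inhibition of proliferation, reported as mean ± SD of three independent experiments.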

MKN-45 [1] = assay: Antiproliferative activity against human MKN45 cells assessed as decrease in cell viability after 48 hrs by MTT assay; assay type: functional, cell-based; settings: MKN-45, 48 h; method in brief: as §1
NCI-H1650 = assay: Antiproliferative activity against human NCI-H1650 cells assessed as decrease in cell viability after 48 hrs by MTT assay; assay type: functional, cell-based; settings: NCI-H1650, 48 h; method in brief: as §1
MGC-803 = assay: Antiproliferative activity against human MGC803 cells assessed as decrease in cell viability after 48 hrs by MTT assay; assay type: functional, cell-based; settings: MGC-803, 48 h; method in brief: as §1
MKN-45 [2] = assay: Induction of apoptosis in human MKN45 cells assessed as formation of apoptotic bodies at 4 to 8 uM after 24 hrs by Hoechst 33258 staining-based fluorescence microscopic method; assay type: functional, cell-based
MKN-45 [3] = assay: Cell cycle arrest in human MKN45 cells assessed as accumulation at G2/M phase at 4 uM after 24 hrs by propidium iodide staining-based flow cytometric method (reference value: 1.62%); assay type: functional
Method in brief: (§2)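 MKN-45 cells exposed to compound at 0, 2, 4 or 8 µM for 24 h. Cells then fixed and stained with PI, and DNA content analysed by flow cytometry to give phase distribution. Run three times; a representative experiment is shown.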

MKN-45 [4] = assay: Induction of apoptosis in human MKN45 cells assessed as viable cells at 8 uM after 24 hrs by Annexin V-FITC/propidium iodide staining-based flow-cytometric method (reference value: 90.8%); assay type: functional; settings: MKN-45, 24 h, read-out: Activity
MKN-45 [5] = assay: Induction of apoptosis in human MKN45 cells assessed as early apoptotic cells at 4 uM after 24 hrs by Annexin V-FITC/propidium iodide staining-based flow-cytometric method (reference value: 1.31%); assay type: functional
MKN-45 [6] = assay: Induction of apoptosis in human MKN45 cells assessed as late apoptotic cells at 4 uM after 24 hrs by Annexin V-FITC/propidium iodide staining-based flow-cytometric method (reference value: 3.99%); assay type: functional
MKN-45 [7] = assay: Induction of apoptosis in human MKN45 cells assessed as cell rounding at 4 to 8 uM after 24 hrs by Hoechst 33258 staining-based fluorescence microscopic method; assay type: functional
MKN-45 [8] = assay: Cell cycle arrest in human MKN45 cells assessed as accumulation at S phase at 4 uM after 24 hrs by propidium iodide staining-based flow cytometric method (reference value: 24.9%); assay type: functional; method in brief: as §2
MKN-45 [9] = assay: Induction of apoptosis in human MKN45 cells assessed as downregulation of Bcl-2 expression at 4 to 16 uM after 24 hrs by Western blot method; assay type: functional, cell-based
Method in brief: (§3)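 MKN-45 cells treated with a range of concentrations for 24 h. Cells lysed in RIPA buffer with protease inhibitors, and protein measured by BCA assay. Lysates run on SDS-PAGE and transferred to nitrocellulose. Membranes blocked in 5% skim milk for 2 h at RT, incubated with primary antibodies overnight at 4 °C, then secondary antibody (1:5000) for 2 h at RT. Detection by ECL on film.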

MKN-45 [10] = assay: Induction of apoptosis in human MKN45 cells assessed as necrotic cells at 2 uM after 24 hrs by Annexin V-FITC/propidium iodide staining-based flow-cytometric method (reference value: 3.86%); assay type: functional
MKN-45 [11] = assay: Induction of apoptosis in human MKN45 cells assessed as cleavage of caspases-9 after 24 hrs by Western blot method; assay type: functional, cell-based; method in brief: as §3
MKN-45 [12] = assay: Cell cycle arrest in human MKN45 cells assessed as accumulation at G1 phase at 4 uM after 24 hrs by propidium iodide staining-based flow cytometric method (reference value: 58.2%); assay type: functional; method in brief: as §2
MKN-45 [13] = assay: Cell cycle arrest in human MKN45 cells assessed as accumulation at G2/M phase at 2 uM after 24 hrs by propidium iodide staining-based flow cytometric method (reference value: 1.62%); assay type: functional; method in brief: as §2
MKN-45 [14] = assay: Induction of apoptosis in human MKN45 cells assessed as late apoptotic cells at 8 uM after 24 hrs by Annexin V-FITC/propidium iodide staining-based flow-cytometric method (reference value: 3.99%); assay type: functional
MKN-45 [15] = assay: Induction of apoptosis in human MKN45 cells assessed as necrotic cells at 4 uM after 24 hrs by Annexin V-FITC/propidium iodide staining-based flow-cytometric method (reference value: 3.86%); assay type: functional
MKN-45 [16] = assay: Induction of apoptosis in human MKN45 cells assessed as cleavage of caspases-3 after 24 hrs by Western blot method; assay type: functional, cell-based; method in brief: as §3
MKN-45 [17] = assay: Cell cycle arrest in human MKN45 cells assessed as accumulation at S phase at 2 uM after 24 hrs by propidium iodide staining-based flow cytometric method (reference value: 24.9%); assay type: functional; method in brief: as §2
MKN-45 [18] = assay: Induction of apoptosis in human MKN45 cells assessed as necrotic cells at 8 uM after 24 hrs by Annexin V-FITC/propidium iodide staining-based flow-cytometric method (reference value: 3.86%); assay type: functional
MKN-45 [19] = assay: Induction of apoptosis in human MKN45 cells assessed as chromatin shrinkage at 4 to 8 uM after 24 hrs by Hoechst 33258 staining-based fluorescence microscopic method; assay type: functional, cell-based
MKN-45 [20] = assay: Cell cycle arrest in human MKN45 cells assessed as accumulation at G1 phase at 2 uM after 24 hrs by propidium iodide staining-based flow cytometric method (reference value: 58.2%); assay type: functional; method in brief: as §2
MKN-45 [21] = assay: Induction of apoptosis in human MKN45 cells assessed as early apoptotic cells at 8 uM after 24 hrs by Annexin V-FITC/propidium iodide staining-based flow-cytometric method (reference value: 1.31%); assay type: functional
MKN-45 [22] = assay: Induction of apoptosis in human MKN45 cells after 24 hrs by Annexin V-FITC/propidium iodide staining-based flow-cytometric method; assay type: functional, cell-based
MKN-45 [23] = assay: Cell cycle arrest in human MKN45 cells assessed as accumulation at G2/M phase after 24 hrs by propidium iodide staining-based flow cytometric method; assay type: functional; method in brief: as §2
MKN-45 [24] = assay: Induction of apoptosis in human MKN45 cells assessed as late apoptotic cells at 2 uM after 24 hrs by Annexin V-FITC/propidium iodide staining-based flow-cytometric method (reference value: 3.99%); assay type: functional
MKN-45 [25] = assay: Induction of apoptosis in human MKN45 cells assessed as viable cells at 2 uM after 24 hrs by Annexin V-FITC/propidium iodide staining-based flow-cytometric method (reference value: 90.8%); assay type: functional; settings: MKN-45, 24 h, read-out: Activity
MKN-45 [26] = assay: Cell cycle arrest in human MKN45 cells assessed as accumulation at S phase at 8 uM after 24 hrs by propidium iodide staining-based flow cytometric method (reference value: 24.9%); assay type: functional; method in brief: as §2
MKN-45 [27] = assay: Cell cycle arrest in human MKN45 cells assessed as accumulation at G2/M phase at 8 uM after 24 hrs by propidium iodide staining-based flow cytometric method (reference value: 1.62%); assay type: functional; method in brief: as §2
MKN-45 [28] = assay: Induction of apoptosis in human MKN45 cells assessed as viable cells at 4 uM after 24 hrs by Annexin V-FITC/propidium iodide staining-based flow-cytometric method (reference value: 90.8%); assay type: functional; settings: MKN-45, 24 h, read-out: Activity
MKN-45 [29] = assay: Induction of apoptosis in human MKN45 cells assessed as upregulation of Bax expression after 24 hrs by Western blot method; assay type: functional, cell-based; method in brief: as §3
MKN-45 [30] = assay: Cell cycle arrest in human MKN45 cells assessed as accumulation at G1 phase at 8 uM after 24 hrs by propidium iodide staining-based flow cytometric method (reference value: 58.2%); assay type: functional; method in brief: as §2
MKN-45 [31] = assay: Induction of apoptosis in human MKN45 cells assessed as early apoptotic cells at 2 uM after 24 hrs by Annexin V-FITC/propidium iodide staining-based flow-cytometric method (reference value: 1.31%); assay type: functional

SMILES: CCCSc1nc(N2CCN(C)CC2)c2ncc(=O)n(CCCc3ccccc3)c2n1
IC50 (ECa-109 cell line): 18.3 µM
IC50 (MKN-45 [1]): 9.97 µM
IC50 (NCI-H1650): > 64 µM
IC50 (MGC-803): 13.8 µM

SMILES: CCCSc1nc(N2CCN(C)CC2)c2ncc(=O)n(Cc3ccco3)c2n1
IC50 (ECa-109 cell line): 24 µM
IC50 (MKN-45 [1]): 11.6 µM
IC50 (NCI-H1650): 54.9 µM
IC50 (MGC-803): > 64 µM

SMILES: CCCSc1nc(NCc2ccccc2)c2ncc(=O)n(Cc3ccccc3)c2n1
IC50 (ECa-109 cell line): > 64 µM
IC50 (MKN-45 [1]): > 64 µM
IC50 (NCI-H1650): > 64 µM
IC50 (MGC-803): 46.6 µM

SMILES: CN1CCN(c2ncnc3c2ncc(=O)n3Cc2ccccc2)CC1
IC50 (ECa-109 cell line): 41.7 µM
IC50 (MKN-45 [1]): > 64 µM
IC50 (NCI-H1650): > 64 µM
IC50 (MGC-803): > 64 µM

Second part, led by results:

IC50 (MKN-45 [1]): 16.8 µM
IC50 (NCI-H1650): 45.4 µM
IC50 (MGC-803): 17.2 µM
SMILES: CCCSc1nc(N2CCN(C)CC2)c2ncc(=O)n(CC(C)C)c2n1
IC50 (ECa-109 cell line): 37.5 µM

IC50 (MKN-45 [1]): 15.4 µM
IC50 (NCI-H1650): > 64 µM
IC50 (MGC-803): 18.7 µM
SMILES: CCCSc1nc(N2CCN(Cc3ccccc3)CC2)c2ncc(=O)n(Cc3ccccc3)c2n1
IC50 (ECa-109 cell line): > 64 µM

IC50 (MKN-45 [1]): > 64 µM
IC50 (NCI-H1650): > 64 µM
IC50 (MGC-803): 49.6 µM
SMILES: CCCSc1nc(N2CCOCC2)c2ncc(=O)n(Cc3ccccc3)c2n1
IC50 (ECa-109 cell line): > 64 µM

IC50 (MKN-45 [1]): 4.32 µM
IC50 (NCI-H1650): 9.92 µM
IC50 (MGC-803): 7.01 µM
SMILES: CCCSc1nc(N2CCN(C)CC2)c2ncc(=O)n(Cc3ccccc3)c2n1
IC50 (ECa-109 cell line): 9.85 µM
Activity (MKN-45 [2]): Active
Activity (MKN-45 [3]): 29.2%
viability at 8 µM (MKN-45 [4]): 66.8%
Activity (MKN-45 [5]): 9.91%
Activity (MKN-45 [6]): 16%
Activity (MKN-45 [7]): Active
Activity (MKN-45 [8]): 24%
Activity (MKN-45 [9]): Active
Activity (MKN-45 [10]): 1.62%
Activity (MKN-45 [11]): Dose-dependent effect
Activity (MKN-45 [12]): 16.2%
Activity (MKN-45 [13]): 16.6%
Activity (MKN-45 [14]): 23.1%
Activity (MKN-45 [15]): 1.02%
Activity (MKN-45 [16]): Dose-dependent effect
Activity (MKN-45 [17]): 20.2%
Activity (MKN-45 [18]): 2.34%
Activity (MKN-45 [19]): Active
Activity (MKN-45 [20]): 42.2%
Activity (MKN-45 [21]): 7.77%
Activity (MKN-45 [22]): Dose-dependent effect
Activity (MKN-45 [23]): Dose-dependent effect
Activity (MKN-45 [24]): 11.3%
viability at 2 µM (MKN-45 [25]): 71.4%
Activity (MKN-45 [26]): 25.7%
Activity (MKN-45 [27]): 40.8%
viability at 4 µM (MKN-45 [28]): 73%
Activity (MKN-45 [29]): Dose-dependent effect
Activity (MKN-45 [30]): 6.91%
Activity (MKN-45 [31]): 15.7%

IC50 (MKN-45 [1]): 17.9 µM
IC50 (NCI-H1650): 51.8 µM
IC50 (MGC-803): 53.7 µM
SMILES: CCCSc1nc(N2CCN(C)CC2)c2ncc(=O)n(CC3CCCCC3)c2n1
IC50 (ECa-109 cell line): > 64 µM
